From ChEMBL document CHEMBL1122456, “Structure-activity relationships for activation of adenylate cyclase by the diterpene forskolin and its derivatives” (J Med Chem, 1983)

Assays:
Type in all cases: functional
Cavia porcellus = species on record: Cavia porcellus; experiment: Percent conversion of total labeled nucleotides to cyclic AMP, determined in guinea pig cerebral cortical vesicular entities at 200 uM concentration
In short: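 Gray-matter cortex slices from male NIH guinea pigs (300 g) homogenized in O2/CO2-gassed KRB, pH 7.4. The 1000g pellet was labeled with [3H]adenine for 30 min at 37 °C, washed, post-incubated 15 min at 37 °C, and aliquoted. Aliquots were equilibrated 10 min at 37 °C, then given compound at 200 μM for 10 min at 30 °C and stopped with TCA. Read-out is labeled cAMP as percent of total labeled adenine nucleotides, reported as mean ± SEM.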

Rattus norvegicus = species on record: Rattus norvegicus; experiment: Concentration required to activate rat cerebral cortical adenylate cyclase activity elicited by 200 uM forskolin
In short: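 Fresh crude cortical membranes from male Sprague-Dawley rats (150-175 g). Incubated in 50 mM Tris-HCl pH 7.5 with 1.0 mM IBMX, 5 mM MgCl2, 0.1 mM ATP plus [α-32P]ATP, 0.2 mM EGTA, and a creatine phosphate/creatine kinase regenerating system. About 100 μg protein per assay, 30 °C for 10 min, stopped with TCA, [32P]cAMP isolated. Run in triplicate. EC50 taken from ≥2 curves over 0.01–200 μM. Where full activation was not reached, EC50 is the concentration giving 50% of the maximal activity with 200 μM forskolin.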

Oryctolagus cuniculus = species on record: Oryctolagus cuniculus; experiment: Percent stimulation of adenylate cyclase determined in rabbit heart membranes at 5 uM of compound as compared to 5 uM of forskolin; conditions: Membrane

EC50 (Rattus norvegicus) [µM]	Stimulation (Oryctolagus cuniculus) [%]	SMILES	Conversion (Cavia porcellus) [%]
> 200	28	C=C[C@@]1(C)CC(=O)[C@@]23OS(=O)O[C@H]4CCC(C)(C)[C@H](C(O)C(OC(C)=O)[C@H]2O1)C43C (some centres undefined)	1.2
> 25	5	C=C[C@@]1(C)CC(=O)[C@@]2(O)[C@H](O1)C(OS(=O)(=O)c1ccc(C)cc1)C(O)[C@H]1C(C)(C)CC[C@H](O)C12C (some centres undefined)	0.16
–	5	CC(=O)OC1C(O)[C@H]2C(C)(C)CC[C@H](O)C2(C)[C@@]2(O)C(=O)C[C@](C)(C3CO3)O[C@H]12 (some centres undefined)	0.22
200	59	C=C[C@@]1(C)CC(=O)[C@@]2(O)[C@H](O1)C(OC(=O)N(CC)CC)C(O)[C@H]1C(C)(C)CC[C@H](O)C12C (some centres undefined)	0.84
–	1.6	C=C[C@@]1(C)C[C@@H](O)[C@H]2[C@H](O1)C(O)C(O)[C@H]1C(C)(C)CC[C@H](O)C21C (some centres undefined)	0.41
100	49	CC[C@@]1(C)CC(=O)[C@@]2(O)[C@H](O1)C(OC(C)=O)C(O)[C@H]1C(C)(C)CC[C@H](O)C12C (some centres undefined)	0.97
> 200	20	C=C[C@@]1(C)CC(=O)[C@@]2(O)[C@H](O1)C(OC(C)=O)C(OC(C)=O)[C@H]1C(C)(C)CC[C@H](OC(C)=O)C12C (some centres undefined)	0.47
20	51	C=C[C@@]1(C)CC(=O)[C@@]2(O)[C@H](O1)C(O)C(O)[C@H]1C(C)(C)CC[C@H](O)C12C (some centres undefined)	1.37
8	60	C=C[C@@]1(C)CC(=O)[C@@]2(O)[C@H](O1)C(OC(=O)OCC)C(O)[C@H]1C(C)(C)CC[C@H](O)C12C (some centres undefined)	4.01
–	1	C=C[C@@]1(C)CC(=O)[C@@]23OC(=O)O[C@H]4CCC(C)(C)[C@H](C5OC(=O)OC5[C@H]2O1)C43C (some centres undefined)	0.25
–	1	C=C[C@@]1(C)CC(=O)[C@H]2[C@H](O1)C(OC(C)=O)C(O)[C@H]1C(C)(C)CCCC21C (some centres undefined)	0.18
200	47	C=C[C@@]1(C)CC(=O)[C@@]2(O)[C@H](O1)C(OC(C)=O)C(O)[C@H]1C(C)(C)CCC(=O)C12C (some centres undefined)	0.76
> 25	31	C=C[C@@]1(C)CC(=O)[C@@]2(O)[C@H](O1)C(OC(=O)c1cc(OC)c(OC)c(OC)c1)C(O)[C@H]1C(C)(C)CC[C@H](O)C12C (some centres undefined)	0.26
8	100	C=C[C@@]1(C)CC(=O)[C@@]2(O)[C@H](O1)C(OC(C)=O)C(O)[C@H]1C(C)(C)CC[C@H](O)C12C (some centres undefined)	4.4
–	0	C=C[C@@]1(C)CC(=O)[C@@]2(O)[C@H](O1)C(OC(C)=O)C(=O)[C@H]1C(C)(C)CCC(=O)C12C (some centres undefined)	0.17
–	0	CC(=O)OC1C(O)[C@H]2C(C)(C)CC[C@H](O)C2(C)[C@@]23OC(CO)[C@@](C)(CC2=O)O[C@H]13 (some centres undefined)	0.18
15	67	C=C[C@@]1(C)CC(=O)[C@@]2(O)[C@H](O1)C(OC(=O)CC)C(O)[C@H]1C(C)(C)CC[C@H](O)C12C (some centres undefined)	1.07
150	52	C=C[C@@]1(C)CC(=O)[C@@]2(O)[C@H](O1)C(OC=O)C(O)[C@H]1C(C)(C)CC[C@H](O)C12C (some centres undefined)	0.47
50	49	C=C[C@@]1(C)C[C@H](O)[C@@]2(O)[C@H](O1)C(OC(C)=O)C(O)[C@H]1C(C)(C)CC[C@H](O)C12C (some centres undefined)	0.97
100	46	C=C[C@@]1(C)CC(=O)[C@H]2[C@H](O1)C(OC(C)=O)C(O)[C@H]1C(C)(C)CC[C@H](O)C21C (some centres undefined)	0.84
